Source: ChEMBL document CHEMBL4680124, “2-Styryl-4-aminoquinazoline derivatives as potent DNA-cleavage, p53-activation and in vivo effective anticancer agents” (Eur J Med Chem, 2020)
The source made the active and inactive calls. No cut-off for these calls is given here.

How the values were obtained:
Mus musculus = assay: Toxicity against BALB/c nude mouse xenografted with human MGC-803 cells assessed as body weight at 10 mg/kg, ip administered every 2 days and measured 3 times per week for 16 days; type: organism-based; conditions: in vivo, 384 h, time 16 day
Outline: (§1)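 Male BALB/c nude mice, 6 weeks old, received 5×10^6 MGC-803 cells subcutaneously in the flank. At about 80 mm3, mice were randomized (n = 6/group). They were dosed i.p. every 2 days with vehicle (5% DMSO in saline, v/v) or drug in DMSO/saline at 1.0 or 2.0 mg/mL. Body weight was recorded three times weekly; mean ± SD.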

MGC-803 [1] = assay: Induction of DNA damage in human MGC-803 cells assessed as increase in p-p53 level at 2.5 uM measured after 24 hrs by Western blot analysis; type: functional, cell-based
Outline: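 MGC-803 cells (2×10^6) plated overnight, then treated for 24 h at 0.5, 1.0 or 2.5 µM (test agent) or 5.0 µM (comparator). Whole-cell lysates separated by SDS-PAGE, transferred to PVDF and probed with primary antibodies. AP-linked anti-rabbit IgG, ECL detection, β-actin loading control. Representative of three experiments.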

MGC-803 [2] = assay: Cell cycle arrest in human MGC-803 cells assessed as accumulation at S phase at 0.125 uM after 48 hrs by propidium iodide staining-based flow cytometric analysis (reference value: 45.1 %); type: functional
MGC-803 [3] = assay: Induction of apoptosis in human MGC-803 cells assessed as viable cells at 2.5 uM measured after 24 hrs by Annexin-V/propidium iodide staining-based flow cytometric analysis (Rvb =92.2 %); conditions: MGC-803, 24 h
[4] = Toxicity against BALB/c nude mouse xenografted with human MGC-803 cells assessed as body weight at 20 mg/kg, ip administered every 2 days and measured 3 times per week for 16 days; type: organism-based; conditions: in vivo, 384 h, time 16 day; outline: as §1
MGC-803 [5] = assay: Cell cycle arrest in human MGC-803 cells assessed as accumulation at G1 phase at 0.125 uM after 48 hrs by propidium iodide staining-based flow cytometric analysis (reference value: 46.96 %); type: functional
MGC-803 [6] = assay: Induction of apoptosis in human MGC-803 cells assessed as increase in p21 protein expression upto 2.5 uM incubated for 24 hrs by Western blot analysis; type: functional, cell-based; conditions: dose microM <=2.5, time 24.0 hrs
Outline: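 MGC-803 cells (2×10^6) cultured overnight, then exposed 24 h to 0.5, 1.0 or 2.5 μM, or 5.0 μM for the reference agent. Lysates were resolved by SDS-PAGE, transferred to PVDF and probed with primary antibodies. Detection used AP-linked anti-rabbit IgG and ECL. β-actin served as loading control.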

MGC-803 [7] = assay: Cell cycle arrest in human MGC-803 cells assessed as accumulation at G1 phase at 0.5 uM after 48 hrs by propidium iodide staining-based flow cytometric analysis (reference value: 46.96 %); type: functional
[8] = Induction of mitochondria membrane potential loss in human MGC-803 cells assessed as increase in green fluorescence at 1 uM incubated 24 hrs by JC-1 probe based flow cytometry analysis (reference value: 4.67%); type: functional
MGC-803 [9] = assay: Cell cycle arrest in human MGC-803 cells assessed as accumulation at S phase at 0.25 uM after 48 hrs by propidium iodide staining-based flow cytometric analysis (reference value: 45.1 %); type: functional
MGC-803 [10] = assay: Cell cycle arrest in human MGC-803 cells assessed as accumulation at G2/M phase at 0.5 uM after 48 hrs by propidium iodide staining-based flow cytometric analysis (reference value: 7.94%); type: functional

In the case of NCCCCNc1nc(/C=C/c2ccc([N+](=O)[O-])cc2)nc2ccccc12, the Activity (Mus musculus) is reported as “Non-Toxic”, the Activity (MGC-803 [1]) is reported as “Active” and the Activity (MGC-803 [2]) is reported as 46.45%. For the same compound, the viability at 2.5 µM (MGC-803 [3]) was 14.8%, the Activity [4] was “Non-Toxic” and the Activity (MGC-803 [5]) was 35.39%. The Activity (MGC-803 [6]) was “Active”, the Activity (MGC-803 [7]) was 1.44% and the Activity [8] was 13.9%. For the same compound, the Activity (MGC-803 [9]) was 36.91% and the Activity (MGC-803 [10]) was 72.67%.
